Compounds with a hit are over-represented: about 1.5% of the library has one in this group of screens.
ABCB1 inh: ABCB1 efflux pump inhibitors, primary screen, cell-based, multiplex, flow cytometry, ABCG2 counter-screen. ATP-dependent translocase ABCB1 (Homo sapiens), P08183. CCRF-Adr cells, JC-1 efflux. inhibition, % at 6.6 µM. 0.067% of 190,000 active. AID 1326, 2008; in the data active = inhibition above about 40%;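 note: 0% = vehicle and 100% = reference inhibitor; higher value means more JC-1 retained so stronger ABCB1 efflux block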
RBBP9 inhibitor: human RBBP9 inhibitors, primary screen, biochemical, fluorescence polarization, FP-Rh probe, HTS; Serine hydrolase RBBP9 (Homo sapiens), O75884; recombinant RBBP9; inhibition, % at 7.94 µM; 0.2% of 220,000 active; AID 1515, 2009;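 active = inhibition above the campaign mean of all tested compounds plus 3 SD, cut at about 14% in these data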;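 note: plate controls were DMSO wells with RBBP9 for no effect and wells lacking RBBP9 protein for full effect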
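Test system – recombinant human RBBP9 · Input – RBBP9 2.5 µM in dispensing solution, pre-mixing · Medium – Tris buffer pH 8.0, NaCl, Pluronic · Schedule – preincubation 30 min plus labeling 45 min at 25 °C · Measured by – fluorescence polarization · Measure – % inhibition · Controls – DMSO and no-protein wells · Replicates – one well per compound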
EP2 antag: human EP2 receptor antagonists, primary screen, TR-FRET cAMP, C6 glioma cells | inhibition, % at 25 µM | Prostaglandin E2 receptor EP2 subtype (Homo sapiens), P43116 | C6 glioma cells expressing human EP2; cells stimulated with saturating PGE2 | 0.52% of 260,000 active;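 active = percent inhibition above 40 after rounding to a whole number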;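 note: rat C6 glioma host cells with rolipram phosphodiesterase inhibitor present; the protocol text gives 20 µM as final concentration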
Target sequence (P43116 whole entry, looked up): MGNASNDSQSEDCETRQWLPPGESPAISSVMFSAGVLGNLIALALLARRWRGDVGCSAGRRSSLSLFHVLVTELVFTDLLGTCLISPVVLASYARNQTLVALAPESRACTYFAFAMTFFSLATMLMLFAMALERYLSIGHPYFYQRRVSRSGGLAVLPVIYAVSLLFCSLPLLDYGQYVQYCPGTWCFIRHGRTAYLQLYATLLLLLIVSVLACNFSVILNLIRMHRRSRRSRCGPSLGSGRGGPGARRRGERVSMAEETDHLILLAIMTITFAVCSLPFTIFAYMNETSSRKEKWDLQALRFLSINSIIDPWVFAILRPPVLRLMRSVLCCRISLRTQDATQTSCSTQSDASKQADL
ABCG2 inh: ABCG2 efflux pump inhibitors, primary screen, multiplex with ABCB1, IgMXP3 cells, flow cytometry; Broad substrate specificity ATP-binding cassette transporter ABCG2 (Homo sapiens), Q9UNQ0; JC-1 efflux; inhibition, % at 6.6 µM; 0.1% of 190,000 active; AID 1325, 2008;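 active = inhibition above 80%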;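 note: 0% = DMSO and 100% = nicardipine control wells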
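Times: 10 min at 25 °C | Test system: Two drug-resistant human cell lines, ABCG2 and ABCB1 | Quantity: 3 million cells/mL final, two lines in 1:1 ratio | Signal: Flow cytometry, 530 nm JC-1 signal | Dosing: Compound at 6.6 µM | Controls: Nicardipine and DMSO wells | Reagent: JC-1 as fluorescent efflux pump substrate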
EP2 mod: EP2 receptor modulators, cAMP readout, primary screen, cell-based, HTRF cAMP, PGE2 stimulation | Prostaglandin E2 receptor EP2 subtype (Homo sapiens), P43116 | EP2-expressing cells, cAMP HTRF FRET, PGE2 co-stimulation | 0.83% of 260,000 active | induction, % at 25 µM;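 active = compounds whose cAMP rise, as percent of the full-agonist control response, exceeds 60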;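 note: rat C6 glioma line stably carrying human EP2 under a CMV promoter; the protocol text gives 20 µM as final concentration; 100% = response of wells given 1 µM PGE2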
EP2 cAMP induct: cAMP induction in EP2, EP4, beta2-AR and parental cells, confirmation, counter-screen for EP2 modulator project, cell-based, five parallel assays, C6 glioma, HEK293 | 47% of 1,300 active | shares compounds with EP2 mod | cAMP HTRF induction; plus low (about EC15) PGE2 agonist | calls only at 20 µM (by protocol);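 active = cAMP induction above 50% in the main assay while under 30% in all four parallel counter assays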;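 note: rat C6 glioma cells stably expressing human EP2 receptor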
The depositor's hits bear a star; i = inactive; / = no result shown; + = active, no number.

SMILES	ABCB1 inh	RBBP9 inhibitor	EP2 antag	ABCG2 inh	EP2 mod	EP2 cAMP induct
CC1CCC(C(C)C)C(OC(=O)COC(=O)c2ccc(=O)[nH]c2)C1 (configuration not stated)	0	-2	15	1	66*	i
CCOC(=O)c1ccccc1NC(=O)CSc1ccccc1	0	-5	16	12	79*	i
Cc1cc2cc3c(cc2n2c(=O)n(CC(=O)NC4CCCC4)nc12)OCO3	/	/	8	/	0	/
CCOC(=O)c1c(NC(=O)c2ccco2)sc2c1CCCCC2	0	3	19	5	79*	+
Cc1oc(-c2ccccc2)cc1C(=O)Nc1ccccc1	1	-6	13	13	-33	/
O=S(=O)(NCc1cccs1)c1ccc(S(=O)(=O)N2CCCCCC2)cc1	/	/	11	/	-39	/
O=c1[nH]c(=S)c2c(n1-c1ccccc1)CCC2	1	-13	33	-1	82*	i
O=C1COc2ccccc2N1Cc1ccccc1Cl	0	-6	7	2	68*	i
COc1ccc(-c2oc3ccc(N4CCOCC4)cc3c2C#CC2(O)CCCCC2)cc1	/	/	8	/	/	/
COc1ccc(C(=O)c2ccccc2)cc1	0	-7	2	6	2	/
CCCc1cc(-c2n[nH]c(=S)n2C(C)c2ccccc2)cs1 (configuration not stated)	0	-2	-1	-1	68*	+
Cc1ccc(CN(CCCn2ccnc2)Cc2cnc(N3CCCCC3)nc2)o1	/	/	4	/	-8	/
OCCNc1ncnc2c1c(-c1ccccc1)c(-c1ccccc1)n2Cc1ccco1	0	5	12	1	35	/
Cc1sc(C(=O)Nc2cc3ccccc3o2)c(C#N)c1C	/	/	9	/	-12	/
Cc1ccc(Cl)cc1NC(=S)N(Cc1ccco1)C(C)c1cccs1 (configuration not stated)	0	3	5	3	63*	i
Cn1c(=O)c2c(nc(NC3CCCCC3)n2CCC#N)n(C)c1=O	/	/	22	/	28	/
COC(=O)c1ccc(NC(=O)CSc2nccc(=O)[nH]2)cc1	/	/	5	/	-17	/
COc1ccc(-c2noc(-c3ccccc3C(=O)Nc3cccnc3)n2)cc1	0	-3	4	2	50	+
CCC(C)OC(=O)Cn1cnc2sc3c(c2c1=O)CCCC3 (configuration not stated)	/	/	6	/	-29	/
Cc1cc(-c2cnc(C)nc2C2CCCN(CC(=O)N3CCCCC3)C2)on1 (configuration not stated)	/	/	/	/	-27	/
Cc1ccc(S(=O)(=O)NCC(=O)OCN2C(=O)c3ccccc3C2=O)cc1	0	-2	8	1	67*	i
CC1CCC(C(C)C)C(OC(=O)COC(=O)c2cc(O)ccc2N)C1 (configuration not stated)	0	-10	18	-3	43	/
COc1ccc(-c2cc(-c3ccccc3)nc(N3CCCC3)n2)cc1OC	0	-17	5	6	64*	i
Cc1ccnc(N2C(=O)c3ccccc3C2Nc2ccccc2Cl)c1 (configuration not stated)	0	-7	9	-1	48	/
COc1ccc(NC(=O)NCCNc2nc3c(C)cccc3cc2C#N)cc1	/	/	6	/	-29	/
COc1ccc(C(NC(=O)c2nnn(-c3ccccc3)c2C)c2ccncc2)cc1 (configuration not stated)	/	/	9	/	15	/
CC1=NN(c2ccccc2)C(=O)/C1=C/C=C/c1ccccc1	0	10	8	12	-76	/

Assay outcomes as filed in PubChem.
